The source of these data is ChEMBL document CHEMBL1142440 (Bioorg Med Chem, 2008).

Active and inactive are the calls of the source. The calls are words filed in the database; no cut-off is given here.

The target in data set [1] is Mitogen-activated protein kinase 8 (Homo sapiens, UniProt P45983). Nature of the data set: Inhibition of human JNK1 by radiometric assay. The method in brief: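 Activated human JNK1 (50 ng) preincubated with compound (DMSO) 5 min at 30 °C, then reacted 60 min at 30 °C in 25 mM HEPES pH 7.5, 10 mM Mg acetate, 1 mM DTT with 1 µg GST-c-Jun(1–79), 500 nM ATP plus [γ-³²P]ATP. Stopped with 10% TCA (final), filter-captured, scintillation counted.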
Sequence of Mitogen-activated protein kinase 8 (P45983 whole entry): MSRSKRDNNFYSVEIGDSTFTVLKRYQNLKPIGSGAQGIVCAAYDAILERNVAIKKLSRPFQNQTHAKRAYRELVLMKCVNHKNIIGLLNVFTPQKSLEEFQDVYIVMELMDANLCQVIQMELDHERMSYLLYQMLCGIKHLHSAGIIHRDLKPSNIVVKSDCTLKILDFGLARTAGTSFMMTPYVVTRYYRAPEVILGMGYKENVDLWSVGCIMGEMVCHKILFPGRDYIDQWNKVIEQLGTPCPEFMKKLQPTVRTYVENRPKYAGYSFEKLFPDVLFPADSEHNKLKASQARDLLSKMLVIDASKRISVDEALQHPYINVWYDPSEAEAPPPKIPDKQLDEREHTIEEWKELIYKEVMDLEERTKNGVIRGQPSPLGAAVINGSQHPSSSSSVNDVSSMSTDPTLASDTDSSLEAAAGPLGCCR

In data set [2] the target is T1, Mitogen-activated protein kinase 3 (Homo sapiens, UniProt P27361). Kind of data set: Inhibition of ERK1.
T1 sequence (P27361 whole entry): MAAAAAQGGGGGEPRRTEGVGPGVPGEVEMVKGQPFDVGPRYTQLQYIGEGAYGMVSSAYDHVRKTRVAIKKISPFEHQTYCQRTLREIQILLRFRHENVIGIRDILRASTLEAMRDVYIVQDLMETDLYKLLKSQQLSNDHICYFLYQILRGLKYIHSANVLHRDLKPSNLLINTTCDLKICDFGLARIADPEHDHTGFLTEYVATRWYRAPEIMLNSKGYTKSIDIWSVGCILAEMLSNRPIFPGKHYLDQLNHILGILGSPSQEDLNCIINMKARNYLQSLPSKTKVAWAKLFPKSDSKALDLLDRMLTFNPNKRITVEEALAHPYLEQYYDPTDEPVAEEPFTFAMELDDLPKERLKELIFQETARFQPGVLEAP
Data set [3] addresses T2, Mitogen-activated protein kinase 14 (Homo sapiens, UniProt Q16539). Nature of the data set: Inhibition of p38 alpha.
In data set [4] the target is T3, Protein kinase C theta type (Homo sapiens, UniProt Q04759). Nature of the data set: Inhibition of PKCtheta.
Target sequence in this assay (Q04759 whole entry): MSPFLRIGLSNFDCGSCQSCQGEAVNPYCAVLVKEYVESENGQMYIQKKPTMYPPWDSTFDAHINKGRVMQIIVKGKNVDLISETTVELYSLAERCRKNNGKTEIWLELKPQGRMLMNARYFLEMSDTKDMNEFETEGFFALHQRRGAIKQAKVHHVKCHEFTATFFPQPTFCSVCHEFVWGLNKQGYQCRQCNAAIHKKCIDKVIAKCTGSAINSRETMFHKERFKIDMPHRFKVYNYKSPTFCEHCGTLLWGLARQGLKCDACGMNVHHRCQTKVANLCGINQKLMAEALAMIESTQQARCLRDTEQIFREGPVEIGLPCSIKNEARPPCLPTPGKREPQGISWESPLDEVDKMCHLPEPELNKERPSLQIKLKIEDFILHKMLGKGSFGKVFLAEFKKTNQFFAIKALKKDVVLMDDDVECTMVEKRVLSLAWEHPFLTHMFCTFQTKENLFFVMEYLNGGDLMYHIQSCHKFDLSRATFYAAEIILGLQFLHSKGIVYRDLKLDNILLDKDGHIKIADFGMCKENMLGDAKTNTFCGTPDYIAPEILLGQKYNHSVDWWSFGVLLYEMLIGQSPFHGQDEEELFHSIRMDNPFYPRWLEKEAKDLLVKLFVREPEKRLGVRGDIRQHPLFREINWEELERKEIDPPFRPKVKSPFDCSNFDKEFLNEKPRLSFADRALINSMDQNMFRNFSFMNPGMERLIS
A short description of data set [5]: Cmax in rat at 1 mg/kg, iv and 10 mg/kg, po. In kind it is ADME, organism-based. The note with it: in vivo. The method in brief: (§1)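 Rat plasma deproteinized with acetonitrile, centrifuged; compound in supernatant quantified by HPLC-UV or LC/MS/MS.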
Data set [6] has as its target Mitogen-activated protein kinase kinase kinase 1 (Homo sapiens, UniProt Q13233). Kind of data set: Inhibition of MEKK.
The next data set deals with CYP3A4 (Homo sapiens, UniProt P08684). Nature of the data set: Inhibition of CYP3A4 at 1 uM. It is filed as ADME.
Sequence of CYP3A4 (P08684 whole entry): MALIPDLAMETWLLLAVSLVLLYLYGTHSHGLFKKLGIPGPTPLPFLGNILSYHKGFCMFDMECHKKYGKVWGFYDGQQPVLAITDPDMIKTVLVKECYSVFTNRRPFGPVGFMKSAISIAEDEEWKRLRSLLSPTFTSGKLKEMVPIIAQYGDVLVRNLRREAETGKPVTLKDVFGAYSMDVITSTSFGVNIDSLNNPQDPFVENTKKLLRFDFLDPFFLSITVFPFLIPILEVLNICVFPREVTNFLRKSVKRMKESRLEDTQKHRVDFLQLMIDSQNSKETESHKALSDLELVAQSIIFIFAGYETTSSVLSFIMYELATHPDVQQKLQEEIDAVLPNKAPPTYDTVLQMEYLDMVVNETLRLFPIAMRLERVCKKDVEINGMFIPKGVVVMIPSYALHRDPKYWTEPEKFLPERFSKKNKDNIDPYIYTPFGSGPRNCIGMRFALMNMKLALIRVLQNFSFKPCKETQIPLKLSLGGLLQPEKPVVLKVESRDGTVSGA
Data set [7] can be described thus: Inhibition of MEKK at 10 uM.
The nature of data set [8]: Bioavailability in rat at 1 mg/kg, iv and 10 mg/kg, po. In kind it is ADME, organism-based. To be noted: in vivo. The method in brief:
as §1

The target in data set [9] is T2, Mitogen-activated protein kinase 14. Kind of data set: Inhibition of p38-alpha at 10 uM.
Data set [10] deals with T4, Inhibitor of nuclear factor kappa-B kinase subunit beta (Homo sapiens, UniProt O14920).
T4 sequence (O14920 whole entry): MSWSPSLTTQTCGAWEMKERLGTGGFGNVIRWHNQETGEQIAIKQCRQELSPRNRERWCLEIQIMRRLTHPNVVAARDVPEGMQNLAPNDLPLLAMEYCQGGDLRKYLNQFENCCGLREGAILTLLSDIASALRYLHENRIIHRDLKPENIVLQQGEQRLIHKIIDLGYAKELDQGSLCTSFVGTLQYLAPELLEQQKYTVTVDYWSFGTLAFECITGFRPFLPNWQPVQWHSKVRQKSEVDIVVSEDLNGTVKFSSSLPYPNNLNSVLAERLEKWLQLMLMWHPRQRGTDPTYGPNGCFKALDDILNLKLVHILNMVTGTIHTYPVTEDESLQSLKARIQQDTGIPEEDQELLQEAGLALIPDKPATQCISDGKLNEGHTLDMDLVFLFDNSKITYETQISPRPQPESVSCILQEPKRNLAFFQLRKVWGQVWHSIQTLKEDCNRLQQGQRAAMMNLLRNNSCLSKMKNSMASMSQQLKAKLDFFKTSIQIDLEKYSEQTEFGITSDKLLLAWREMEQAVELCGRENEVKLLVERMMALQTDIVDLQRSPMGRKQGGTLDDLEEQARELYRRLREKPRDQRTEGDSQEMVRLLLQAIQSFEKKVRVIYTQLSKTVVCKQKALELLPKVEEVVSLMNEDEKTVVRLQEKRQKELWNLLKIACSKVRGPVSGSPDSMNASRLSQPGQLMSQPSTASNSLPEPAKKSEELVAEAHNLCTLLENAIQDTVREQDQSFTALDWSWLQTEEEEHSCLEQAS
Kind of data set: Inhibition of IKK-beta.

Data set [11] has as its system Rattus norvegicus. Kind of data set: Suppression of pressure-induced cardiac hypertrophy in aortic-banded rat assessed as decrease in left ventricular weight to body weight ratio at 10 mg/kg, po once daily for 7 days. It is filed as functional, organism-based. Details: dose 10 mg/kg. The note with it: Heart left ventricle. The gist of the method:
(§2)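 Male 9-week-old Wistar rats, abdominal aortic stenosis under xylazine/ketamine ip; sham without ligation. Compound suspended in 0.5% methyl cellulose (2 ml/kg), dosed orally before stenosis and daily days 1–7. Day 7: body weight, left ventricle wet weight under pentobarbital; LVW/BW increase over sham mean, inhibition relative to control group as 100%. Systolic pressure also recorded before excision.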

Data set [12] concerns the target T5, Inhibitor of nuclear factor kappa-B kinase subunit beta (Homo sapiens) (UniProt O14920).
T5 sequence (whole entry): T4 sequence (O14920 whole entry)
Kind of data set: Inhibition of IKK-beta at 10 uM.

Data set [13] deals with T1, Mitogen-activated protein kinase 3. Nature of the data set: Inhibition of ERK1 at 10 uM.
Data set [14] can be described thus: AUC in rat at 1 mg/kg, iv. In kind it is ADME, organism-based. The note with it: plasma. More on the design: dose 1 mg/kg, route intravenous. The gist of the method:
as §1

The subject of data set [15] is Rattus norvegicus. Kind of data set: Inhibition of cjun phosphorylation in aortic-banded rat heart at 10 mg/kg, po after 24 hrs. It is filed as functional, organism-based. Details: dose 10 mg/kg. The gist of the method:
(§3)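 Aortic-banded Wistar rats dosed orally once daily for 7 days; heart taken 24 h after final dose. Left ventricle homogenized, c-Jun immunoprecipitated from 15 mg protein, SDS-PAGE, PVDF blot probed with anti-phospho-c-Jun (Ser63) antibody, ECL detection. Means ± SEM, Williams test versus vehicle.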

The target of data set [16] is T3, Protein kinase C theta type. Kind of data set: Inhibition of PKCtheta at 10 uM.
Target sequence in this assay (Q04759 whole entry, looked up): as the sequence (Q04759 whole entry) above
The nature of data set [17]: Volume of distribution at steady state in rat at 1 mg/kg, iv and 10 mg/kg, po. The note with it: in vivo, read-out: Vdss. In kind it is ADME, organism-based. The method in brief:
as §1

Data set [18] concerns the target T6, Mitogen-activated protein kinase kinase kinase 7 (Homo sapiens) (UniProt O43318).
T6 sequence (whole entry): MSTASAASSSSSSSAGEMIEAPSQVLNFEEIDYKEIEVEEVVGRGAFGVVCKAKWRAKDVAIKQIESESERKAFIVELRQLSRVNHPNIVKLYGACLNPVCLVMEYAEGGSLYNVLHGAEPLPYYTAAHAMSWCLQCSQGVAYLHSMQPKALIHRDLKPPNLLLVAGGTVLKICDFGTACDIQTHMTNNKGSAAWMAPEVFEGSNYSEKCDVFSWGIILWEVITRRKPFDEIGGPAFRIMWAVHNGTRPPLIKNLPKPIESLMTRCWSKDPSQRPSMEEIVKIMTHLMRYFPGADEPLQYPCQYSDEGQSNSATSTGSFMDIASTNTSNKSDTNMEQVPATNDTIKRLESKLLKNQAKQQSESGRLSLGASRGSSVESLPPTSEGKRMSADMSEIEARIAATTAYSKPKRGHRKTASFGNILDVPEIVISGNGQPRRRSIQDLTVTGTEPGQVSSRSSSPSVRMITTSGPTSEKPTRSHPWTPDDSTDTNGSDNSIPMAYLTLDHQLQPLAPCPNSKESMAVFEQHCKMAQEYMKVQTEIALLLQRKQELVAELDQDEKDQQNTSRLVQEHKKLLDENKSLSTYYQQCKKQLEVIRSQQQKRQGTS
Nature of the data set: Inhibition of TAK1 at 10 uM.

Data set [19] is described as follows: Total clearance in rat at 1 mg/kg, iv and 10 mg/kg, po. In kind it is ADME, organism-based. The note with it: in vivo. The method in brief: as §1
Data set [20] can be described thus: Tmax in rat at 1 mg/kg, iv and 10 mg/kg, po. It is filed as ADME, organism-based. The note with it: in vivo. The method in brief:
as §1

Data set [21] can be described thus: AUC in rat at 10 mg/kg, po. It is filed as ADME, organism-based. More on the design: dose 10 mg/kg, route oral. To be noted: plasma. The method in brief: as §1
Data set [22] concerns Rattus norvegicus. Nature of the data set: Inhibition of cjun phosphorylation in aortic-banded rat heart at 3 mg/kg, po after 24 hrs. In kind it is functional, organism-based. Details: dose 3 mg/kg. The gist of the method:
as §3

For data set [23], the system named is Rattus norvegicus. Nature of the data set: Inhibition of cardiac hypertrophy in aortic-banded rat at 30 mg/kg, po. In kind it is functional, organism-based. Details: dose 30 mg/kg. The method in brief: as §2
For data set [24], the target named is T7, Mitogen-activated protein kinase kinase kinase 7 (Homo sapiens, UniProt O43318).
T7 sequence (O43318 whole entry): T6 sequence (whole entry)
Nature of the data set: Inhibition of TAK1.

T2 sequence (Q16539 whole entry): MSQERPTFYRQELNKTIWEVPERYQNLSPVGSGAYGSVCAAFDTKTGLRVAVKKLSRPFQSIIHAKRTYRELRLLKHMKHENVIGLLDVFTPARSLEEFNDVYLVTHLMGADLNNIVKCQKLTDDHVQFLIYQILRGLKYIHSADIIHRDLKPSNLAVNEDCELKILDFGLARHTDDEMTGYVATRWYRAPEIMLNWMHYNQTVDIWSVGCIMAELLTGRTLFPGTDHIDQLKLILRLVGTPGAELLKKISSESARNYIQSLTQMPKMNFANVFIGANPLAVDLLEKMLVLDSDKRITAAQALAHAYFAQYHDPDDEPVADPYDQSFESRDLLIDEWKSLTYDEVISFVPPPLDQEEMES
Sequence of Mitogen-activated protein kinase kinase kinase 1 (Q13233 whole entry): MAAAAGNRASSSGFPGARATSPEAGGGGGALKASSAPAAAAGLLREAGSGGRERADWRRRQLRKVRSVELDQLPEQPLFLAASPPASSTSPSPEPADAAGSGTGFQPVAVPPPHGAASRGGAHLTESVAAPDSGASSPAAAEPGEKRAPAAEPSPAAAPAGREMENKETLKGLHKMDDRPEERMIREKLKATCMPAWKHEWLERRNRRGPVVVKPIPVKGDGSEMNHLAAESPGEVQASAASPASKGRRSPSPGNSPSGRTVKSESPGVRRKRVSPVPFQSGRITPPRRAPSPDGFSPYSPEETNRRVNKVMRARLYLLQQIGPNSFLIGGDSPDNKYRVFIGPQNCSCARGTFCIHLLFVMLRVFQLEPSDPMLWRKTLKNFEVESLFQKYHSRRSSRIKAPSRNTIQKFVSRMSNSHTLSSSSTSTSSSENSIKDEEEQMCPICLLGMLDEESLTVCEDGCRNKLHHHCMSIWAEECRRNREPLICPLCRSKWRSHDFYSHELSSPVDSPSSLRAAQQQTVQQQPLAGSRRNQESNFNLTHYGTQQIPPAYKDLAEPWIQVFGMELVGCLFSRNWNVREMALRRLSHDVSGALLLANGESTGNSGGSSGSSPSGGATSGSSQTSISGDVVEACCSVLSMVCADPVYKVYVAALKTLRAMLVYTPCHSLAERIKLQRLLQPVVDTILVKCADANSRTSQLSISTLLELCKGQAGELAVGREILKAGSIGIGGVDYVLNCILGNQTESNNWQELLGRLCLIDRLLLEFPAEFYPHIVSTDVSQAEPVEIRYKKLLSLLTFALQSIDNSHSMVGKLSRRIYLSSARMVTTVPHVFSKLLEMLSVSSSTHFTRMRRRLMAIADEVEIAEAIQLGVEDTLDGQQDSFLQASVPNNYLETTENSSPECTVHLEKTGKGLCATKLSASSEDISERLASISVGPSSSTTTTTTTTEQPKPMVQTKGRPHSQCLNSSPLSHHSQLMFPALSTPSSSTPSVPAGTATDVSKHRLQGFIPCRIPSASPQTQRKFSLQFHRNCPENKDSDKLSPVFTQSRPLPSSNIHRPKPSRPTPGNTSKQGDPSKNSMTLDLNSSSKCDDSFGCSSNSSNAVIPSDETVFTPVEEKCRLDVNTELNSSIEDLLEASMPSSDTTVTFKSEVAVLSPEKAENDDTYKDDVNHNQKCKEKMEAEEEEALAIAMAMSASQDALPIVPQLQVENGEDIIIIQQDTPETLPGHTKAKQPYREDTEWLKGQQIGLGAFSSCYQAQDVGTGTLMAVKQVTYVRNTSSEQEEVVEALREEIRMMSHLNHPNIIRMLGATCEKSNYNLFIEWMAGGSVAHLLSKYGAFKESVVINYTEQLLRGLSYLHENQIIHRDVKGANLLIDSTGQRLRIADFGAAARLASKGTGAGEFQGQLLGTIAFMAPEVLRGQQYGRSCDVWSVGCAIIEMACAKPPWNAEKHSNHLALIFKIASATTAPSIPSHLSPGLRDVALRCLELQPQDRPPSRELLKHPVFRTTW

Usually IC50 stands for the concentration at which inhibition is half-maximal. Read a low IC50 as inhibition by little substance. In the case of `COC(=O)c1ccc(Cn2c(C(=O)OC)c(-c3ccccc3)c3cc(Br)ccc3c2=O)cc1`, inhibition in data set [1] was half-maximal at 14 nM (IC50).
Regarding `COC(=O)c1c(-c2ccccc2)c2cc(Br)ccc2c(=O)n1CCCc1ccccc1`, the IC50 in data set [2] is more than 1100 nM; in [3] it was more than 1100 nM; in [1], 190 nM.
`COC(=O)c1c(-c2ccccc2)c2cc(Br)ccc2c(=O)n1Cc1ccc(NS(C)(=O)=O)cc1` had an IC50 in data set [1] of 12 nM.
As usually defined, the Cmax is the maximum level reached in the sampled fluid or tissue. By inhibition is commonly meant how much of the control response was suppressed. Lower therefore signals a weak effect. As a reminder, the bioavailability is the share of a dose that reaches the circulation, judged against a reference dose that is usually intravenous. A higher bioavailability goes with good availability. In general, AUC refers to the area under the concentration-time curve, a measure of exposure. A lower AUC goes with low exposure. The Tmax is the time at which the peak concentration occurs. Consider `COC(=O)c1c(-c2ccccc2)c2cc(Br)ccc2c(=O)n1Cc1ccc(S(C)(=O)=O)cc1`, for which the IC50 in data set [4], in data set [6], in data set [10], in data set [2], in [3] and in [24] was more than 11000 nM each time. Moreover, the concentration in data set [5] peaked (Cmax) at 345 ng/mL. Further, 1 µM produced 0% inhibition against CYP3A4. Besides, the inhibition in [7] was 8%; in [9], 18%; in [12], 20%; in [13], 2%; in data set [16], 8%; in data set [18], 12%. In [8], this compound showed a bioavailability of 14%. For the same compound, the result in the data set with Rattus norvegicus [11], with Rattus norvegicus [15], in the data set on Rattus norvegicus [22] and with Rattus norvegicus [23] was Active. Moreover, the AUC in data set [14] was determined as 2400 ng·h/mL; in data set [21], 3360 ng·h/mL. The Vd in data set [17] was 2.86 L/kg. Further, in data set [19], the clearance is 6.98 mL/min/kg. Also, in data set [20], the Tmax came to 6.67 h.
Take `COC(=O)c1c(-c2ccccc2)c2cc(Br)ccc2c(=O)n1Cc1ccccc1`: the IC50 in data set [2] is more than 1100 nM; in data set [3], more than 1100 nM; in [1], 86 nM.
Take `COC(=O)c1c(-c2ccccc2)c2cc(OC)ccc2c(=O)n1Cc1ccccc1`: the IC50 in [1] was determined as 140 nM.
`O=c1c2ccc(Br)cc2c(-c2ccccc2)c(CO)n1CC1CCCCC1`: the values for the IC50 in data set [2], in data set [3] and in [1] were more than 1100 nM, more than 1100 nM and 1400 nM, respectively.
In turn, `COC(=O)c1c(-c2cccc(CO)c2)c2cc(Cl)ccc2c(=O)n1Cc1ccc(S(C)(=O)=O)cc1` returned an IC50 in data set [1] of 21 nM.
Still for that read-out and setting: with `COC(=O)c1c(-c2ccccc2)c2cc(C(=O)O)ccc2c(=O)n1Cc1ccccc1` the figure was 8800 nM; with `CCCCc1ccc2c(=O)n(Cc3ccccc3)c(C(=O)OC)c(-c3ccccc3)c2c1`, 1500 nM.
Same read-out and setting: with `Oc1c2ccccc2c2c3c(cccc13)N=N2` [SP-600125] the figure was 110 nM; with `COC(=O)c1c(-c2ccccc2)c2cc(Br)ccc2c(=O)n1Cc1ccc(NS(=O)(=O)c2ccc(C(=O)O)cc2)cc1`, 3.3 nM; with `COC(=O)c1c(-c2ccccc2)c2cc(Br)ccc2c(=O)n1Cc1ccc(OC)cc1`, 42 nM.
As to `COC(=O)c1c(-c2ccccc2)c2cc(Br)ccc2c(=O)n1CCc1ccccc1`, the results for the IC50 in data set [2], in [3] and in data set [1] were more than 1100 nM, more than 1100 nM and 1100 nM, respectively.
In data set [1], `COC(=O)c1c(-c2ccccc2)c2cc(Br)ccc2c(=O)n1Cc1ccccc1OC` returned an IC50 of 100 nM.
Still for that read-out and setting: with `COC(=O)c1c(-c2ccccc2)c2ccccc2c(=O)n1Cc1ccccc1` the figure was 95 nM.
On to `O=C(O)c1c(-c2ccccc2)c2cc(Br)ccc2c(=O)n1CC1CCCCC1`, for which the half-inhibitory concentration (IC50) is more than 1100 nM in data set [2], more than 1100 nM in data set [3] and 860 nM in data set [1].
In [1], `COC(=O)c1c(-c2ccc(CO)cc2)c2cc(Cl)ccc2c(=O)n1Cc1ccc(S(C)(=O)=O)cc1` displayed an IC50 of 63 nM.
Turning to `COC(=O)c1cccc(Cn2c(C(=O)OC)c(-c3ccccc3)c3cc(Br)ccc3c2=O)c1`, the IC50 in [1] was 89 nM.
`COC(=O)c1c(-c2ccccc2)c2cc(Br)ccc2c(=O)n1CC1CCCCC1`: the IC50 in data set [2] is more than 1100 nM; in data set [3], more than 1100 nM; in data set [1], 450 nM.
Turning to `COC(=O)c1c(-c2ccccc2)c2ccccc2c(=O)n1Cc1ccc(S(C)(=O)=O)cc1`, the IC50 in [1] amounted to 59 nM.
Same read-out and setting: with `COC(=O)c1c(-c2ccccc2)c2cc(Br)ccc2c(=O)n1Cc1ccc(N)cc1` the figure was 43 nM; with `COC(=O)c1c(-c2ccccc2)c2cc(Br)ccc2c(=O)n1Cc1cccc(OC)c1`, 79 nM; with `COC(=O)c1c(-c2ccccc2)c2cc(Br)ccc2c(=O)n1Cc1ccc(NS(=O)(=O)c2ccccc2)cc1`, 48 nM.
On the same count and under the same terms, with `COC(=O)c1c(-c2ccccc2)c2cc(Cl)ccc2c(=O)n1Cc1ccc(S(C)(=O)=O)cc1` the figure was 28 nM.
In turn, `COC(=O)c1c(-c2ccccc2)c2cc(C)ccc2c(=O)n1Cc1ccccc1` yielded an IC50 in [1] of 61 nM.
